Measurements gathered from unrelated publications.
Each line is one published result; the experiments were not run side by side.
Target: Serine/threonine-protein kinase WNK3 (WNK3, Homo sapiens, UniProt Q9BYP7)

| SMILES | assay | conditions | measurement | result |
| --- | --- | --- | --- | --- |
| CC(C)(O)[C@H]1CC[C@H](Nc2ccc3ncc(-c4cccc(C(F)(F)F)c4)n3n2)CC1 | enzyme activity, inhibitor | 1 µM | remaining activity | 90.7% |
| CN(C)C(=O)Cn1cc(-c2nc([C@@](C)(c3ccc(-c4cnc(N)nc4)cc3)C3CC3)no2)cn1 | cell-free assay, competition with immobilised ligand | 1 µM | remaining binding | 76% |
| CCCS(=O)(=O)Nc1ccc(F)c(C(=O)c2c[nH]c3ncc(-c4ccc(Cl)cc4)cc23)c1F | enzyme activity, inhibitor | 1 µM | inhibition | < 10% |
| CC(C)(O)c1cncc(-c2nc3ccc(F)cc3n2C2CC2)c1 | cell-free assay, competition with immobilised ligand | 1 µM | remaining binding | 100% |
| CCN(CC)CCNC(=O)c1c(C)[nH]c(/C=C2\C(=O)Nc3ccc(F)cc32)c1C | enzyme activity, inhibitor | 0.3 µM | inhibition | -4% |
| CC(C)(C)c1nc2c(s1)c1nc(N)ncc1c1ccc(NS(=O)(=O)c3c(F)cccc3F)c(F)c12 | enzyme activity, inhibitor, radiometric | 1 µM | remaining activity | 91% |
| CCC(=N\O)/C(C)=C/c1ccc(F)cc1 | cell-free assay, competition with immobilised ligand | 1 µM | remaining binding | 75% |
| O=C1NC(=O)c2cc(Nc3ccc(F)cc3)c(Nc3ccc(F)cc3)cc21 | cell-free assay | 0.5 µM | remaining signal | 92.7% |
| O=C(NCCCC1CCCCC1)c1ccc(CNC(=O)c2cnn(-c3ccccc3)c2C(F)(F)F)cc1 | cell-free assay, competition with immobilised ligand | 0.1 µM | remaining binding | 100% |
| Cc1cnc(NC2CCOCC2)nc1-n1cnc(C(=O)NC(CN)c2cc(F)cc(Cl)c2)c1 (centres unmarked) | enzyme activity, inhibitor, radiometric | 1 µM | remaining activity | 103% |
| CN1CC(Oc2cnc(C#N)cc2-c2ccn3nc(NC(=O)C4CC4)cc3c2)C1 | enzyme activity, inhibitor | 1 µM | inhibition | -5% |
| Cc1cc(NC(=O)c2cccc3cc(-c4cccc5[nH]nc(N)c45)ccc23)ccc1F | enzyme activity, inhibitor | 0.1 µM | activity vs control | 93% |
| O=C1Nc2ccc(Cl)cc2C1=Cc1cc(Cl)c(O)c(Cl)c1 | cell-free assay | 0.5 µM | remaining signal | 90.7% |
| Cc1ccc(Nc2nccc(N(C)c3ccc4c(C)n(C)nc4c3)n2)cc1S(N)(=O)=O | enzyme activity, inhibitor | 0.3 µM | inhibition | -4% |
| O=C(Nc1cnn(-c2csc(C(=O)NC3COC3)c2)c1)Nc1c(F)cccc1Cl | enzyme activity, inhibitor | 5 µM | remaining activity | 91.8% |
| CNCc1ccccc1-c1csc([C@@H](C)Nc2nc(C)nc3cc(OC)c(OC)cc23)c1 | cell-free assay, competition with immobilised ligand | 1 µM | remaining binding | 100% |
| CNC(=O)c1cc(Oc2ccc(NC(=O)Nc3ccc(Cl)c(C(F)(F)F)c3)cc2)ccn1 | enzyme activity, inhibitor | 0.3 µM | inhibition | -6% |
